We go through five compounds from publication PMC5003678 (European journal of medicinal chemistry, 2016).

The structures appear in SMILES notation.

For orientation: IC50 means the concentration that inhibits the measured activity by half.

Data set [1] has as its system six cancer cell lines (HL-60, HCT-116, PC3, SF295, MDA-MB-435, OVCAR-8). Kind of data set: MTT cytotoxicity assay, cancer cell lines overall. Type of data set: cell-based, human. The note with it: classified by IC50. In general terms: Formazan colour is commonly taken as a measure of viable cells.
Data set [2] deals with HL-60 (human promyelocytic leukemia cells). The note with it: read-out: Cytotoxic activity IC50 (95% CI) HL-60; 72 h exposure; ref [41]; cited from earlier work.
The test system of data set [3] is SF295 (human glioblastoma cells). The note with it: read-out: Cytotoxic activity IC50 (95% CI) SF295; 72 h exposure; ref [41]; cited from earlier work.
The test system of data set [4] is A549 cells (human non-small cell lung adenocarcinoma). Kind of data set: DNA survival assay, NQO1-dependency with or without dicoumarol. The data set is classed as cell-based. As to conditions: two hours exposure.
The next data set concerns PC3 cells. Kind of data set: Annexin V/PI detection of phosphatidylserine externalization. Type of data set: cell-based, human. The note with it: 5 μM, 6 h; for phosphatidylserine externalization, pre-treated with NAC: 5 mM NAC pre-exposure (24 h); for phosphatidylserine externalization, co-treated with dicoumarol: dicoumarol 50 μM. The gist of the method:
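PC3 cells were grown in RPMI 1640 with 10% FBS, 2 mM L-glutamine and penicillin/streptomycin at 37 °C and 5% CO2. They were exposed to 5 μM test compound for 6 h, either after a 24 h pre-exposure to 5 mM N-acetylcysteine or with 50 μM dicoumarol co-treatment. Cells were stained with FITC-Annexin V plus PI and read by flow cytometry, with early apoptosis as FITC only and late as FITC+PI. 10,000 events were counted per experiment, debris excluded, n = 3.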

The next data set concerns intracellular ROS. Kind of data set: Generation of intracellular ROS. The data set is classed as cell-based.

In the case of `C#Cc1cccc(NC2CC(C)(C)OC3=C2C(=O)c2ccccc2C3=O)c1` (stereo not drawn) [Compound 4, 4-((3-ethynylphenyl)amino)-2,2-dimethyl-3,4-dihydro-2H-benzo[g]chromene-5,10-dione], in data set [1], the “activity classification against cancer cell lines” value (shortened to “activity classification”) is recorded as “non-active”.

In the case of `CC1(C)OC2=C(C(=O)C(=O)c3ccccc32)C(N=[N+]=[N-])[C@@H]1Br` (stereo partly drawn) [Compound 9], the 50% inhibitory concentration (IC50) in data set [2] is 1430 nM; in data set [3], 1930 nM.

As for `CC1(C)OC2=C(C(=O)C(=O)c3ccccc32)C1Nc1cccc(-c2cn(C[Se]c3ccccc3)nn2)c1` (stereo not drawn) [Compound 21, 2,2-dimethyl-3-((3-(1-((phenylselanyl)methyl)-1H-1,2,3-triazol-4-yl)phenyl)amino)-2,3-dihydronaphtho[1,2-b]furan-4,5-dione], the “NQO1 Specific” value in data set [4] was “NQO1-dependent”. In the data set with PC3 cells, the phosphatidylserine externalization result is given as “significant increase”; the “phosphatidylserine externalization, pre-treated with NAC” value was “not observed”; the “phosphatidylserine externalization, co-treated with dicoumarol” value was “not observed”. Also, the “generation of intracellular ROS, pre-exposed with NAC” value in the data set on intracellular ROS (cultures pre-exposed with NAC) is “not able to generate ROS”. Moreover, the “generation of intracellular ROS” value in the data set with intracellular ROS (short exposure (1 h)) is recorded as “led to the generation of intracellular ROS”. Besides, in data set [1], the “activity classification” value was “highly active (highly active (IC50 < 2 μM))”.

On to `CC1(C)OC2=C(C(=O)C(=O)c3ccccc32)C1n1cc(C[Se]c2ccccc2)nn1` (stereo not drawn) [Compound 22, 2,2-dimethyl-3-(4-((phenylselanyl)methyl)-1H-1,2,3-triazol-1-yl)-2,3-dihydronaphtho[1,2-b]furan-4,5-dione], for which the “NQO1 Specific” value in data set [4] was “NQO1-dependent”. In the data set with PC3 cells, the phosphatidylserine externalization entry is “significant increase”; the “phosphatidylserine externalization, pre-treated with NAC” value is “not observed”; the “phosphatidylserine externalization, co-treated with dicoumarol” value is “not observed”.

Consider `O=C1C(=O)c2ccccc2C2=C1CC(Cn1cc(C[Se]c3ccccc3)nn1)O2` (stereo not drawn) [Compound 26, 2-((4-((phenylselanyl)methyl)-1H-1,2,3-triazol-1-yl)methyl)-2,3-dihydronaphtho[1,2-b]furan-4,5-dione], for which the “activity classification” value in data set [1] was “highly active (highly active (IC50 < 2 μM))”.
